FLuc inhib CS: firefly luciferase enzyme inhibitors, primary screen, artefact control for luciferase-based inhibitor screens, biochemical, luminescence, ATPLite; Luciferin 4-monooxygenase (Photinus pyralis), P08659; 10 min; inhibition, % at 10 µM; 200,000 compounds, 1.5% hits; AID 1006, 2008;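 active = inhibition above about 50% when tested at 10 µM, limit read from the data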
Target sequence (P08659 whole entry, looked up): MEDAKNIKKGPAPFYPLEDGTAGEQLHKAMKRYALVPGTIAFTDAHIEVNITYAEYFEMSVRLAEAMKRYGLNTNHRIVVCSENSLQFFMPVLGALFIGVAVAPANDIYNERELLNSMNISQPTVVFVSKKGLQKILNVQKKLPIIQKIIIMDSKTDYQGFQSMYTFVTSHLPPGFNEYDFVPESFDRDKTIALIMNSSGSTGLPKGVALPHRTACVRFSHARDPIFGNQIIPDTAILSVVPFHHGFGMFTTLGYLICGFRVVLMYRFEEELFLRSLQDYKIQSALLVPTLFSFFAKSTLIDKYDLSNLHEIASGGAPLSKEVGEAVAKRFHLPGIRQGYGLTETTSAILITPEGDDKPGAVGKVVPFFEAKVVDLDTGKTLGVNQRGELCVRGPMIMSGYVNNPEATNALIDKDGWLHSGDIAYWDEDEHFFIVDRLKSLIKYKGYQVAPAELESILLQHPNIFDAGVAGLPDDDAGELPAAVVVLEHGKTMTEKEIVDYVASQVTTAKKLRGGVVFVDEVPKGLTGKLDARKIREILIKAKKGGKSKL
PPC-1+TRAIL kill: compounds killing PPC-1 cancer cells with TRAIL present, primary screen, TRAIL potentiator project, ATPLite luminescence, uHTS | PPC-1 cells + TRAIL, ATPLite viability luminescence | cell killing (% activity), % at 4 µM or 5 µM | 220,000 compounds, 0.41% hits;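 active = cell killing above 50% in the first pass at 4 µM, then a duplicate retest at 5 µM averaging 50% or more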;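 note: plate controls were cells with TRAIL plus DMSO for no effect and medium-only wells lacking cells for full effect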
C8 TRAIL sens: viability loss with TRAIL in NB7+C8 cells, primary screen, TRAIL sensitizer project, cell-based, ATPlite luminescence; inhibition (viability loss, TRAIL sensitization), % at 10 µM; 360,000 compounds, 1% hits;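 active = compounds causing at least 50% loss of cell viability in the single-dose screen, relative to plate controls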
FLuc stim CS: FLuc activators, initial screening, artefact control for FLuc-dependent activation tests, biochemical, ATPlite luminescence. Luciferin 4-monooxygenase (Photinus pyralis), P08659. ATPlite luciferase biochemical, 10 min; 0 = ATP-free wells, 1 = DMSO control. activation factor at 10 µM. 200,000 tested, under 10 active;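 active = luciferase activation factor, scaled between plate controls, of at least 2 with compound at 10 µM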
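Assay system: Luciferase/luciferin detection reagent, cell-free biochemical luciferase assay / Read-out: luciferase activation / Benchmarks: No-ATP low control, compound-free enzyme-plus-ATP high control / Medium: PBS buffer for ATP / Detection: luminescence measurement of luciferase light output / Schedule: 10 min at ambient temperature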
Numbers without * were called inactive; nt = no result shown. Shown are actives, neighbours in structure and some others; about 1.6% of the full set was active somewhere.

SMILES	FLuc inhib CS	PPC-1+TRAIL kill	C8 TRAIL sens	FLuc stim CS
Fc1cccc(F)c1/C=C/c1ccc2ccccc2n1	82*	-5	58*	0.2
Cc1cccc(-c2cc3c(N=O)c4ccccc4c-3n[nH]2)c1	63*	41	49	0.4
Cc1nn(-c2cccc(C(F)(F)F)c2)c(Cl)c1/C=N/Nc1cccc(C(=O)O)c1	7	22	-8	0.9
O=C(Nc1nnc(SCC(=O)N2CCCc3ccccc32)s1)c1ccccc1	92*	75*	75*	0.1
CC1=NN(c2ccccc2)C(=O)/C1=C\c1cc(C)n(-c2ccccc2)c1C	63*	12	25	0.4
C/C(=N\Nc1nc2ccccc2[nH]1)c1cc2ccccc2o1	78*	14	59*	0.2
CCCCOc1ccc(C(=O)NCC(=O)N2CC(C)CC(C)C2)cc1 (centres undefined)	nt	nt	6	nt
Cc1cc(NC(=O)COC(=O)c2ccccc2Cl)no1	nt	nt	-16	nt
Cc1ccsc1/C=N/Nc1cccc(C(=O)O)c1	59*	1	16	0.4
COc1ccc(NC(=O)c2ccccn2)cc1	90*	76*	74*	0.1
COc1ccc(CC(=O)Nc2ccc(S(=O)(=O)N3CCN(C)CC3)cc2)cc1	nt	nt	-2	nt
COc1ccc(C(=O)Nc2nnc(SCC(=O)NC3CC3)s2)cc1	nt	nt	78*	nt
C[C@H]1CN([C@@H](C)CO)C(=O)CCCn2cc(nn2)CO[C@@H]1CN(C)C(=O)Nc1ccc2c(c1)OCO2	nt	nt	-4	nt
CSc1ccc(/C=C/c2ccc3cccc(O)c3n2)cc1	46	15	53*	0.5
Cc1cccnc1NC(=S)NC(=O)c1cccs1	71*	29	69*	0.3
O=C(O)c1cc(/C=C/c2ccc(N3CCOCC3)c([N+](=O)[O-])c2)nc2ccccc12	nt	43	64*	nt
O=C(/C=C/c1ccc(O)cc1)c1ccccc1	nt	4	12	nt
O=C(Nc1nc2c(F)cc(F)cc2s1)c1ccccn1	66*	35	71*	0.3
CCCc1cc(=O)[nH]c(SCC(=O)N2CCCc3ccccc32)n1	72*	-3	21	0.3
COc1ccc(C)cc1S(=O)(=O)Nc1ccc2c(c1)OCO2	-2	10	1	1
Cc1cc(C(F)(F)F)nc(SCC(=O)Nc2c(C)n(C)n(-c3ccccc3)c2=O)n1	nt	nt	4	nt
O=[N+]([O-])c1c(N2CCN(CCO)CC2)nc2ccccn12	nt	18	-3	nt
O=c1[nH]c(/C=C/c2ccc(Br)cc2)nc2ccccc12	nt	nt	78*	nt
c1ccc2oc(-c3csc(N4CCOCC4)n3)cc2c1	86*	-2	53*	0.1
CCOC(=O)c1cnc(Nc2nc3ccccc3o2)nc1CSc1nnc(C)s1	nt	nt	19	nt
SMILES	FLuc inhib CS	PPC-1+TRAIL kill	C8 TRAIL sens	FLuc stim CS
Cc1onc(-c2ccccc2)c1C(=O)N(CC(C)C)c1c(N)n(CC(C)C)c(=O)[nH]c1=O	nt	nt	3	nt
Cc1cccc(C)c1NC(=O)c1nc(S(=O)(=O)Cc2ccccc2)ncc1Cl	nt	nt	23	nt
COc1cc(/C=N/Nc2nc(C)cc(C)n2)ccc1O	nt	nt	3	nt
COc1ccccc1C(=O)NNC(=O)c1cccc(O)c1	nt	nt	50*	nt
Nc1nn2cc(-c3ccc(Br)cc3)nc2c2ccccc12	nt	40	51*	nt
O=C1NCC(Nc2ccc(Br)cc2)C(=O)N1 (centres undefined)	nt	nt	-13	nt
[O-][n+]1c2c(nc3c1-c1ccccc1C3O)CCCC2 (centres undefined)	1	nt	nt	1
O=C(Nc1ccc(N2CCOCC2)cc1)c1csc(COCCO)n1	nt	nt	55*	nt
O=C(Oc1c(CN2CCOCC2)cc(Cl)c2cccnc12)c1cccs1	1	25	52*	1
O=C1/C(=C\c2cccc(O)c2O)SC(=S)N1Cc1ccccc1	nt	nt	52*	nt
O=C(NN=Cc1ccccc1O)c1cccc([N+](=O)[O-])c1	nt	nt	10	nt
CC(=O)N/C(=C\c1ccccc1)C(=O)OCC(=O)NC1CCS(=O)(=O)C1 (centres undefined)	nt	nt	-16	nt
O=C(CCc1ccccc1)N/N=C/c1cc(Br)ccc1O	-3	16	55*	1
CCNC(=S)NNC(=O)c1csc2c1CCC(C)C2 (centres undefined)	-2	17	-10	1
O=C1C=CC(=O)c2c(O)c(N3CCN(CCOCCO)CC3)c(Br)c(O)c21	nt	nt	90*	nt
CC1=C(/C=C/C(C)=C/C=C/C(C)=C\C(=O)O)C(C)(C)CCC1	nt	nt	9	nt
O=C(Nc1ccc(N2CCOCC2)cc1)c1csc([C@@H]2O[C@H](CO)[C@H](O)[C@H](O)[C@H]2O)n1	nt	nt	4	nt
CC(=O)N1CCc2cc(S(=O)(=O)CCC(=O)N3CCN(c4cc(C)ccc4C)CC3)ccc21	nt	nt	3	nt
O=C(Nc1ccc([N+](=O)[O-])cc1)Nc1nc(-c2ccc(Cl)s2)cs1	-5	67*	40	1.1
Cc1cc(C)c2nc(Nc3nc(-c4ccccc4)cc(=O)[nH]3)nc(C)c2c1	nt	16	14	nt
O=C(CSc1nnc(-c2ccc(O)cc2)o1)N1CCOCC1	3	6	-4	1
COc1cc(SC)ccc1C(=O)Nc1ncc(Cl)cc1Cl	27	40	21	0.7
c1ccc2[nH]c(NN=C3CCCCCC3)nc2c1	82*	20	16	0.2
COC(=O)N(C)C[C@H]1OCc2cn(nn2)CCCC(=O)N([C@@H](C)CO)C[C@@H]1C	nt	nt	23	nt
COc1ccccc1C(=O)Nc1ccc2oc(-c3ccc(F)cc3)nc2c1	-2	53*	13	1
SMILES	FLuc inhib CS	PPC-1+TRAIL kill	C8 TRAIL sens	FLuc stim CS
O=C1c2ccccc2NC(c2ccc3c(c2)OCCO3)N1c1ccc2c(c1)OCCO2 (centres undefined)	18	42	64*	0.8
COc1ccc(C(=O)Nc2ccc3[nH]ncc3c2)cc1	nt	nt	75*	nt
COc1ccc(-c2sc3ccccc3c2-c2ccc(OCCN(C)C)cc2)cc1	nt	nt	79*	nt
O=C(N/N=C1\CCc2ccccc21)c1ccc(O)cc1	66*	33	33	0.3
Cc1ccc(NCc2nc3ccccc3n2C)cc1	70*	44	-7	0.3
Nc1nc(N)c2cc(S(=O)(=O)c3ccc4ccccc4c3)ccc2n1	nt	nt	72*	nt
Cc1cnc(NC(=O)c2ccc3c(c2)OCCO3)s1	nt	nt	94*	nt
CCCCCCc1cc2cc(C(=O)Nc3ccccc3)c(=O)oc2cc1O	0	9	60*	1

Screening results deposited in PubChem BioAssay by Sanford-Burnham Center for Chemical Genomics.
